In publication PMC11339821 (ACS Omega, 2024):
Where “and” joins values, the source holds several entries; their conditions need not be identical. Equal values may be shown once.

Assays:
Assay type in all cases: in vivo, Swiss albino mice
[1] = system: spatial memory of scopolamine-treated AD mice; assay: Morris water-maze test in scopolamine-treated mice; conditions: for spatial memory (probe test, fifth day): after platform removal, vs scopolamine group; for number of entries in the arm: intranasal 0.5 mg/kg bw; for time to find the hidden acrylic platform: intranasal 0.5 mg/kg bw (EGCG-AA-TRANS 0.25 mg/kg bw each)
How it was run: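 Mice (30 ± 5 g; n = 5/group) were dosed intranasally for 6 days with free or transferosome-loaded test compound at 0.5 mg/kg bw, or 0.25 mg/kg bw of each in the combination. On day 7, scopolamine 0.5 mg/kg bw was given 30 min before trials. Pool 160 cm wide, water 26 cm deep, 22 ± 1 °C; run over 5 days. Quadrant time, arm entries and platform latency recorded; one-way ANOVA with Newman–Keuls.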

[2] = Organ distribution and brain pharmacokinetic study; conditions: brain
NO levels = assay: NO; conditions: hippocampus tissue homogenate
How it was run: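 Hippocampus came from mice dosed intranasally for 6 days and challenged with scopolamine (n = 5). Tissue was homogenised in KCl buffer pH 8.0 with protease and phosphatase inhibitors, then spun at 10,000 g for 25 min at 4 °C. The 10% homogenate was mixed with ammonium chloride and Griess reagent, held 37 °C for 90 min, read at 540 nm. Sodium nitrite standards […]; nitrite in μM/mL; one-way ANOVA with Newman–Keuls.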

[3] = Swiss albino, mouse, inhaled or intranasal, 0.5 mg/kg

Row | Compound | spatial memory (probe test, fifth day) [1] | number of entries in the arm [1] | time to find the hidden acrylic platform [1] | Cmax ([2]; mice) | MRT0–24 ([2]; mice) | Tmax ([2]; mice) | NO levels (NO levels) | AUC(0-t) [2, 3] | Cmax [2, 3] | MRT last [2, 3] | Tmax [2, 3]
1 | Epigallocatechin-3-gallate [EGCG] | improved spatial memory | 14 times | 42 s | 0.78607 ± 0.000784 ng/mL | 1.4 ± 0.985 h and 1.412 ± 0.985 h | 1.101 ± 2.871 h | significant decrease in NO levels | – | – | – | –
2 | CN1[C@@H]2C[C@@H](OC(=O)[C@H](CO)c3ccccc3)C[C@H]1[C@@H]1O[C@@H]12 [scopolamine, Scopolamine] | significantly reduced their spatial memory | about 12 times | 84 s | – | – | – | significantly higher | – | – | – | –
3 | O=C1O[C@H]([C@@H](O)CO)C(O)=C1O [AA, ascorbic acid] | improved spatial memory | 15 times | 38 s | – | – | – | significant decrease in NO levels | 1061 ± 0.654 ng·h/mL | 855.03 ± 0.654 ng/mL | 1.98 ± 0.121 h | 2.12 ± 0.871 h
